Screens: PubChem, several laboratories
Yeast growth inh – chemicals that inhibit yeast BB579 growth in restrictive medium (lifespan-shortening candidates). S. cerevisiae BB579 growth, OD615, 48 h. inhibition, % at 10 µM. 140,000 compounds, 0.51% hits;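 active = inhibition above a set limit, 3 SD over the mean compound inhibition, cut at about 44% in these data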
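System: Saccharomyces cerevisiae DeaD strain BB579, replicative lifespan model yeast | Buffer or medium: Restrictive glucose-based CSMM-D medium | Times: 4 h preincubation and 48 h exposure at 30 °C | Detection: OD615 turbidity measurement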
sdo1 growth – sdo1-depleted yeast growth rescue; S. cerevisiae sdo1-depleted JHY4D growth rescue, OD600 30 h; hits give high values; pdr5 snq2 efflux-pump mutant strain; z-score at 10 µM; 140,000 compounds, 0.21% hits;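 active = z-score above 3 at both the 24 hr and the 30 hr optical density reads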;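 also: z-score against mean and SD of all compound wells on the same plate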
RAM inhibit – blocks the yeast RAM network; S. cerevisiae dse1pr::URA3 reporter, 5-FOA growth OD615, 2 d; analog-sensitive cbk1-as2 kinase mutant strain; inhibition, % at 50 µM; AID 868; 190,000 compounds, 1.8% hits;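 active = inhibition above a set limit, 3 SD over mean compound inhibition, cut at about 8.4% in these data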;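 also: 0% = DMSO-only wells with no growth and 100% = 10 µM 1-NA-PP1 full growth; inhibition rescues growth on 5-FOA so higher OD means more RAM inhibition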
Yeast life ext – yeast lifespan extension | AID 775 | inhibition of the nicotinamide effect, % at 10 µM | S. cerevisiae growth with nicotinamide, OD615; deaD strain in restrictive glucose medium | 130,000 compounds, 0.68% hits;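 active = inhibition above a set limit, placed 3 SD over the median of all compounds, cut at about 26% in these data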;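 also: 0% = nicotinamide-treated wells and 100% = cells grown without nicotinamide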
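assay system = DeaD-strain S. cerevisiae | measured by = absorbance at 615 nm | probe or stimulus = nicotinamide 1.5 mM | buffer or medium = CSMM-D glucose medium, restrictive | times = 48 h at 30 °C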
An asterisk follows results filed as active; / = no result given; [ ] = another dose, or the depositor's remark. Shown are actives, neighbours in structure and some others; about 2.7% of the full set was active somewhere.

SMILES	Yeast growth inh	sdo1 growth	RAM inhibit	Yeast life ext
COc1ccc(C2=C(N)c3ccccc3C2=O)cc1	10.0	0.67	1.2	-13.5
Cc1c(C(=O)Oc2cccc3ccccc23)cnn1-c1ccccc1	-18.9	-0.2	8.6*	-5.0
Cc1ccc(Oc2ccc(-c3nnc(-c4ccccc4)o3)cc2[N+](=O)[O-])cc1C	-25.7	0.15	4.3	-1.6
CCOC(=O)c1cc2sccc2n1CCCN1C(=O)c2ccccc2C1=O	-36.3	-1.98	9.0*	-1.5
Cc1cc(C(F)(F)F)nc(-n2cc(-c3ccccc3)nn2)n1	/	/	-1.2	/
COc1ccc(N(CC(=O)Nc2cccc(N(C)S(C)(=O)=O)c2)S(=O)(=O)c2ccccc2)cc1Cl	/	/	6.2	/
COC(=O)CC1=NN(c2ccccc2)C(=O)/C1=C\c1ccc(OC)cc1	-38.0	-0.3	9.5*	52.7*
N#Cc1ccc(-c2ccc(OCC(=O)NCCc3ccccc3)cc2)cc1	-52.2	-0.04	2.9	45.6*
CC(C)c1ccc(/C=C/C(=O)NCCCc2ccccc2)cc1	-17.0	0.54	8.6*	5.2
C=CCNC(=S)NN=C1CCCCCCC1	/	/	0.7	/
O=C(CSCc1ccc([N+](=O)[O-])cc1)Nc1ccc(S(=O)(=O)N2CCCCCC2)cc1	-22.4	-0.3	10.2*	7.5
CCC1(c2ccc(Cl)cc2)NC(=S)N(c2ccc(C)cc2)N1 (stereo not given)	-52.3	-1.18	0.3	-2.9
CCCn1c(=O)c2c(nc3n2CCS3)n(C)c1=O	/	/	4.5	/
Cc1ccc2c(c1)-c1cc(C)nn1C(c1sccc1C)N2 (stereo not given)	-37.5	-0.83	10.3*	-26.1
COC(=O)/C(=C1/Oc2ccc(C(C)(C)C)cc2S1)C(F)(F)F	-48.2	0.01	3.4	8.9
COC(=O)C1=C(C)NC(C)=C(C(=O)OC)C1c1ccc2ccccc2n1	-62.9	1.13	0.3	3.0
CCOc1cc2c3c(c1)C1(OCCO1)C(=O)N3C(C)(C)CC2C (stereo not given)	-33.3	-0.06	0.7	0.2
Cc1cc[n+](CC(=O)c2cc3ccccc3oc2=O)cc1	-1.6	0.58	0.1	29.5*
Nc1ccc(-c2nc3ccc(C(=O)O)cc3s2)cc1	-12.5	0.11	9.1*	-2.6
Cc1c(NC(=S)NC(=O)c2cc3ccccc3o2)c(=O)n(-c2ccccc2)n1C	-57.7	-0.34	2.1	1.1
CCN(CC)C(=O)COc1ccc(/C=C(\C#N)S(=O)(=O)c2ccccc2)cc1OC	/	/	7.4	/
CCOC(=O)c1sc(Nc2nc(OC)cc(OC)n2)nc1C	/	/	1.6	/
O=C(NNC1=Nc2cccc3cccc1c23)c1ccccc1Br	-34.9	-1.76	5.2	38.4*
COc1ccc(-c2cnc3c(c2)CCC3(C#N)C#N)cc1	-16.9	-0.26	1.4	-0.5
Cn1c(=O)c2c(nc(SCc3ccccc3)n2Cc2ccc(Cl)cc2)n(C)c1=O	-29.2	-0.51	8.9*	/
SMILES	Yeast growth inh	sdo1 growth	RAM inhibit	Yeast life ext
Cc1ccc(C)c(OCCCCn2cnc3ccccc3c2=O)c1	-1.8	-1.56	-1.1	-21.0
CC(C)N(CCc1ccncc1)C(=S)Nc1ccc(F)c(Cl)c1	/	/	2.5	/
Cc1oc(C)c2c(=O)ccc3c(c12)OC(N)=C(C#N)C3c1ccccc1Cl (stereo not given)	-44.0	-1.31	8.8*	5.5
Cc1ccc(/C(N)=N/OC(=O)c2ccc(Cl)cc2Cl)cc1	98.7*	-1.76	1.9	-11.1
Cc1ccc(N/N=C(\C#N)C(N)=S)c(C)c1	95.1*	-1.96	-0.7	-4.5
COc1ccc(CN2CCNC(=O)C2CC(=O)NCCSc2nccn2C)cc1OC (stereo not given)	/	/	1.2	/
CN1CCN(C(=S)Nc2cc([N+](=O)[O-])ccc2Cl)CC1	-20.6	0.64	-0.7	45.2*
CN(C)S(=O)(=O)Oc1cccc(C(=O)Nc2ccc(Cl)c(Cl)c2)c1	-21.9	-2.3	9.9*	-16.7
O=C(NC(=S)Nc1nc2c(ccc3ccccc32)s1)c1cccs1	-46.1	2.15	4.7	2.0
CCN(CC)N=Nc1[nH]nc2nc(C)cc(C)c12	78.5*	0.24	-0.4	-25.3
Cc1cc2nc(C)n3c4ccccc4nc3n2n1	85.5*	-0.53	1.7	-15.4
O=[N+]([O-])c1c(NCc2ccccc2)cc(N2CCc3ccccc3C2)c2nonc12	-19.9	0.15	7.3	-1.4
COCCC(=O)NNS(=O)(=O)c1ccc(Cl)cc1	-3.2	-0.39	2.9	2.5
CCCCC(=O)NC(=S)Nc1ccccc1N1CCCCC1	-19.0	-0.92	-0.5	-3.0
Cc1cc(C)c2c(N=NN3CCCCC3)[nH]nc2n1	85.3*	-0.37	-0.8	-7.9
CCOC(=O)/C(=C\c1cn(C)c2ccccc12)[N+](=O)[O-]	-15.4	-0.61	-1.4	43.8*
Cc1ccc(C(=O)NC(=O)OCCn2c(C)cnc2[N+](=O)[O-])cc1	/	/	2.8	/
O=C(O)c1ccc2nc(-c3ccccc3)sc2c1	47.4*	-0.12	0.1	-7.9
Clc1ccccc1CN(Cc1ccccc1)C(c1cccs1)c1nnnn1C1CCCC1 (stereo not given)	-13.5	-0.04	5.6	-18.0
COc1ccc(C(CNC(=O)c2cccc(Br)c2)N2CCCC2)cc1 (stereo not given)	-36.0	-0.04	0.0	122.7*
S=C(NCCc1cnc[nH]1)NC1CCCC1	/	/	2.5	/
CCCN1C(=O)/C(=C/c2c(NCCCOC(C)C)nc3c(C)cccn3c2=O)SC1=S	-18.9	0.17	9.4*	8.8
S=C(Nc1ccc(Oc2ccccc2)cc1)NC1CCCCCC1	56.1*	-0.98	10.5*	-1.6
CCCCCCC1C(C#N)=C(N)OC2=C1C(=O)CC(C)(C)C2 (stereo not given)	-18.8	-0.89	4.1	40.1*
Cn1c2ccccc2c(=O)n2c(=O)c3ccccc3cc12	47.1*	-0.3	0.6	-7.4
SMILES	Yeast growth inh	sdo1 growth	RAM inhibit	Yeast life ext
CCN(CC(=O)N1CCN(c2ccccc2)CC1)S(=O)(=O)c1ccc(C)cc1	-2.2	0.05	1.4	2.9
O=C(Cn1cnc(Cl)c1Cl)c1ccc(F)cc1	/	/	3.3	/
COC(=O)C1=C(C(=O)OC)C(c2ccccc2O)c2sc(=O)[nH]c2S1 (stereo not given)	-44.0	-0.62	0.8	45.3*
CCc1ccc(C(=O)NNC(=O)OC)cc1	/	/	0.5	/
CCOc1cc(-c2nc(-c3ccc(OC)cc3)no2)cc(OCC)c1OCC	-63.0	-1	9.6*	5.1
CCCC(=O)Nc1cc(OC)c(C(=O)OC)cc1Cl	/	/	0.7	/
CCOc1ccccc1N1CC(C(=O)Nc2cccc(S(=O)(=O)N3CCCCC3)c2)CC1=O (stereo not given)	/	/	2.4	/
COc1ccc(C(=O)/C=C/c2ccc(F)cc2)c(OC(=O)c2ccc([N+](=O)[O-])cc2)c1	-16.3	-1.67	2.5	-5.0
